Data: ChEMBL document CHEMBL5344415, “Synthesis and Characterization of Phenylalanine Amides Active against Mycobacterium abscessus and Other Mycobacteria” (J Med Chem, 2023)
≈ marks a conversion by molar mass, not a printed value.

Columns and labels:
[1] = test system: Mycolicibacterium smegmatis; assay: Antibacterial activity against Mycobacterium smegmatis mc2 155 expressing tomato RFP assessed as bacterial growth inhibition incubated for 3 days in 7H9 medium by RFP fluorescence based broth microdilution method; type: functional; settings: mc2 155, 72 h, time 3 day
Summary of the method: (§1)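 Broth microdilution in 7H9 with 10 % ADS and 0.05 % Tween 80. Twofold nine-point dilution series. Inoculum 5 x 10⁵ cells/mL taken from a mid-log preculture. Incubation at 37 °C, 3 days for M. smegmatis and M. abscessus, 5 days for M. intracellulare. Read-out by RFP fluorescence (ex 544/em 590 nm). Controls were 1 % DMSO and 100 μM amikacin. MIC₉₀ from duplicates, averaged.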

[2] = test system: Mycobacterium tuberculosis; assay: Antibacterial activity against Mycobacterium tuberculosis H37Rv ATCC 27294 assessed as bacterial growth inhibition incubated for 7 days in 7H9 medium by optical density based microplate reader analysis; type: functional; settings: H37Rv ATCC 27294, 168 h, time 7 day
Summary of the method: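 Compounds serially diluted in flat-bottom 96-well plates. Mid-log culture mixed in to a final OD₆₀₀ of 0.05. Sealed plates incubated in humidified boxes at 37 °C for 7 days with shaking at 80 rpm. Turbidity read at 600 nm. MIC₉₀ taken from dose–response curves. Two biological replicates, averaged.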

[3] = test system: Mycobacteroides abscessus; assay: Antibacterial activity against Mycobacterium abscessus ATCC 19977 expressing tomato RFP assessed as bacterial growth inhibition incubated for 3 days in 7H9 medium by RFP fluorescence based broth microdilution method; type: functional; settings: ATCC 19977, 72 h, time 3 day; summary of the method: as §1
[4] = test system: Mycobacteroides abscessus; assay: Antibacterial activity against Mycobacterium abscessus ATCC 19977 expressing tomato RFP assessed as bacterial growth inhibition incubated for 3 days in MHII medium by RFP fluorescence based broth microdilution method; type: functional; settings: ATCC 19977, 72 h, time 3 day
Summary of the method: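 Broth microdilution in MHII broth with 0.05 % Tween 80, against the RFP-expressing strain. Twofold nine-point dilution series. Inoculum 5 x 10⁵ cells/mL from a mid-log preculture. Incubated 3 days at 37 °C. Read-out by RFP fluorescence (ex 544/em 590 nm). Controls were 1 % DMSO and 100 μM amikacin. MIC₉₀ from duplicates, averaged.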

[5] = test system: Mycobacterium intracellulare; assay: Antibacterial activity against Mycobacterium intracellulare ATCC 35761 expressing tomato RFP assessed as bacterial growth inhibition incubated for 5 days in 7H9 medium by RFP fluorescence based broth microdilution method; type: functional; settings: ATCC 35761, 120 h, time 5 day; summary of the method: as §1
[6] = test system: Mycobacteroides abscessus; assay: Antibacterial activity against Mycobacterium abscessus Bamboo harboring inactive clarithromycin-sensitive erm41 C28 sequevar assessed as bacterial growth inhibition incubated for 3 days in 7H9 medium by optical density based method; type: functional; settings: 72 h, time 3 day
[7] = test system: Mycobacteroides abscessus; assay: Antibacterial activity against Mycobacterium abscessus ATCC 19977 expressing tomato RFP infected in human THP-1 cells assessed as bacterial growth inhibition incubated for 4 days in RPMI medium by RFP fluorescence based assay; type: functional; settings: ATCC 19977, 96 h, time 4 day
Summary of the method: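 RFP M. abscessus washed, moved into RPMI, filtered through 5 µm and opsonised with 10 % human serum for 30 min. THP-1 cells infected at MOI 5:1 with PMA 40 ng/mL for 4 h at 37 °C, then washed. Infected cells (1x10⁵/well) given a ten-point twofold series. Incubated 4 days at 37 °C, 5 % CO₂. Cells PFA-fixed and DAPI-stained. RFP quantified by imaging. Controls were DMSO and 1.5 µM bedaquiline. Duplicate.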

A-375 = assay: Cytotoxicity against human A-375 cells assessed as reduction in cell viability incubated for 72 hrs by SRB assay; type: toxicity, cell-based
HT-29 = assay: Cytotoxicity against human HT-29 cells assessed as reduction in cell viability incubated for 72 hrs by SRB assay; type: toxicity, cell-based
MCF7 = assay: Cytotoxicity against human MCF7 cells assessed as reduction in cell viability incubated for 72 hrs by SRB assay; type: toxicity, cell-based
A2780 = assay: Cytotoxicity against human A2780 cells assessed as reduction in cell viability incubated for 72 hrs by SRB assay; type: toxicity, cell-based
NIH3T3 = assay: Cytotoxicity against mouse NIH3T3 cells assessed as reduction in cell viability incubated for 72 hrs by SRB assay; type: toxicity, cell-based; settings: nih3t3
HeLa = assay: Cytotoxicity against human HeLa cells assessed as reduction in cell viability incubated for 72 hrs by SRB assay; type: toxicity, cell-based
HEK293 = assay: Cytotoxicity against HEK293 cells assessed as reduction in cell viability incubated for 72 hrs by SRB assay; type: toxicity, cell-based, Homo sapiens
[8] = Kinetic solubility of compound in PBS at 0.78 to 500 uM measured immediately by nephelometric method; type: physicochemical; settings: buffer, dose 0.78-500 µM
Summary of the method: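 DMSO stocks prediluted in DMSO, then diluted 1:50 into PBS (2 % DMSO final) and read immediately by nephelometry at 0.78–500 μM; blank-corrected data fitted by segmental regression; quadruplicates from one stock.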

Question: Which MIC90 [1] does the source give for `O=C(N[C@H](Cc1ccccc1)C(=O)Nc1cc(F)ccc1N1CCS(=O)(=O)CC1)c1ccccc1F` here?
Answer: 1.56 µM (≈ 0.801 µg/mL)

Question: What about the MIC90 [2] of the same compound?
Answer: 0.78 µM (≈ 0.401 µg/mL)

Question: And the MIC90 [3]?
Answer: 3.13 µM (≈ 1.61 µg/mL)

Question: And the MIC90 [4]?
Answer: 3.13 µM (≈ 1.61 µg/mL)

Question: What about the MIC90 [5] of the same compound?
Answer: 0.1 µM (≈ 0.0514 µg/mL)

Question: What about the MIC50 [6] of the same compound?
Answer: 0.4 µM (≈ 0.205 µg/mL)

Question: And the MIC90 [6]?
Answer: 4.5 µM (≈ 2.31 µg/mL)

Question: And the MIC50 [7]?
Answer: 0.39 µM (≈ 0.2 µg/mL)

Question: And the MIC90 [7]?
Answer: 3.13 µM (≈ 1.61 µg/mL)

Question: And the EC50 (A-375)?
Answer: > 30 µM

Question: What about the EC50 (HT-29) of the same compound?
Answer: > 30 µM

Question: What about the EC50 (MCF7) of the same compound?
Answer: 25.9 µM

Question: What about the EC50 (A2780) of the same compound?
Answer: 23.2 µM

Question: And the EC50 (NIH3T3)?
Answer: 24.2 µM

Question: What about the EC50 (HeLa) of the same compound?
Answer: > 30 µM

Question: What about the EC50 (HEK293) of the same compound?
Answer: > 30 µM

Question: And the Kinetic_solubility [8]?
Answer: 32 µM

Question: With `O=C(N[C@H](Cc1ccccc1)C(=O)Nc1cc(F)ccc1N1CCSCC1)c1ccccc1F` as the compound, how does the MIC90 [1] read?
Answer: 6.25 µM (≈ 3.01 µg/mL)

Question: And the MIC90 [2]?
Answer: 1.56 µM (≈ 0.751 µg/mL)

Question: And the MIC90 [3]?
Answer: 25 µM (≈ 12 µg/mL)

Question: And the MIC90 [4]?
Answer: 25 µM (≈ 12 µg/mL)

Question: And the MIC90 [5]?
Answer: 0.78 µM (≈ 0.376 µg/mL)

Question: And the MIC50 [6]?
Answer: 1.15 µM (≈ 0.554 µg/mL)

Question: And the MIC90 [6]?
Answer: 12 µM (≈ 5.78 µg/mL)

Question: And the MIC50 [7]?
Answer: 3.13 µM (≈ 1.51 µg/mL)

Question: And the MIC90 [7]?
Answer: 100 µM (≈ 48.2 µg/mL)

Question: What about the EC50 (A-375) of the same compound?
Answer: 29.4 µM

Question: And the EC50 (HT-29)?
Answer: > 30 µM

Question: And the EC50 (MCF7)?
Answer: > 30 µM

Question: What about the EC50 (A2780) of the same compound?
Answer: 28.3 µM

Question: And the EC50 (NIH3T3)?
Answer: 28.5 µM

Question: And the EC50 (HeLa)?
Answer: 28.3 µM

Question: What about the Kinetic_solubility [8] of the same compound?
Answer: 31 µM

Question: What does the source list for `O=C(N[C@H](Cc1cccs1)C(=O)Nc1ccccc1N1CCOCC1)c1cccs1`?
Answer: MIC90 [1]: 1.56 µM (≈ 0.689 µg/mL); MIC90 [2]: 6.25 µM (≈ 2.76 µg/mL); MIC90 [3]: 12.5 µM (≈ 5.52 µg/mL); MIC90 [4]: 12.5 µM (≈ 5.52 µg/mL); MIC90 [5]: 1.56 µM (≈ 0.689 µg/mL); MIC50 [6]: 2.4 µM (≈ 1.06 µg/mL); MIC90 [6]: 9 µM (≈ 3.97 µg/mL); MIC50 [7]: 12.5 µM (≈ 5.52 µg/mL); MIC90 [7]: > 100 µM; EC50 (A-375): > 30 µM; EC50 (HT-29): 29.8 µM; EC50 (MCF7): > 30 µM; EC50 (A2780): 29.5 µM; EC50 (NIH3T3): 29 µM; EC50 (HeLa): > 30 µM; Kinetic_solubility [8]: 41 µM

Question: For `O=C(N[C@H](Cc1ccccc1)C(=O)Nc1cc(F)ccc1N1CCS(=O)(=O)CC1)c1cccs1`, which MIC90 [1] is on record?
Answer: 1.56 µM (≈ 0.783 µg/mL)

Question: And the MIC90 [2]?
Answer: 0.78 µM (≈ 0.391 µg/mL)

Question: What about the MIC90 [3] of the same compound?
Answer: 6.25 µM (≈ 3.14 µg/mL)

Question: What about the MIC90 [4] of the same compound?
Answer: 3.13 µM (≈ 1.57 µg/mL)

Question: What about the MIC90 [5] of the same compound?
Answer: 0.2 µM (≈ 0.1 µg/mL)

Question: And the MIC50 [6]?
Answer: 0.43 µM (≈ 0.216 µg/mL)

Question: And the MIC90 [6]?
Answer: 6.5 µM (≈ 3.26 µg/mL)

Question: What about the MIC50 [7] of the same compound?
Answer: 0.39 µM (≈ 0.196 µg/mL)

Question: And the MIC90 [7]?
Answer: 3.13 µM (≈ 1.57 µg/mL)

Question: And the EC50 (A-375)?
Answer: > 30 µM

Question: What about the EC50 (HT-29) of the same compound?
Answer: > 30 µM

Question: And the EC50 (MCF7)?
Answer: 23.2 µM

Question: What about the EC50 (A2780) of the same compound?
Answer: 24 µM

Question: And the EC50 (NIH3T3)?
Answer: 26.9 µM

Question: What about the EC50 (HeLa) of the same compound?
Answer: > 30 µM

Question: And the EC50 (HEK293)?
Answer: > 30 µM

Question: And the Kinetic_solubility [8]?
Answer: 70 µM
